Most compounds without a hit are left out; they make up all but 1.9% or so of the library.
MBD2 DNA inh – inhibitors of human MBD2 binding to methylated oligonucleotide; TR-FRET; Q9UBB5; inhibition, % at 4.4 µM; AID 686964; actives 0.31% (n = 370,000); in the data active = inhibition above about 13%
LEDGF integ inh – blocks HIV-1 LEDGF/p75-dependent DNA integration. TR-FRET IN-LEDGF/p75 DNA integration, Eu/Cy5. inhibition, % at 3.7 µM. actives 0.64% (n = 370,000). AID 743269;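 active = inhibition above the screen-wide mean plus 3 SD, cut at about 13% in these data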;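 also: signal is the Cy5 over europium emission ratio at 671 and 618 nm; 0% = plate median of compound wells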
TDP2 absorb – TDP2 (human) inhibition, absorbance primary screen; O95551; recombinant TDP2, T5PNP hydrolysis, p-nitrophenol absorbance 415 nm; inhibition, % at 12.8 µM; actives 0.34% (n = 370,000); AID 720702;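 active = inhibition above the mean of all tested compounds plus 3 SD, set per campaign, cut at about 25% in these data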;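 also: 0% = DMSO with enzyme and 100% = buffer with substrate but no TDP2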
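System – recombinant human TDP2 · Quantity – TDP2 enzyme at 120 nM final · Doses – single concentration, 12.8 µM nominal, with 1% DMSO · Incubation – 2 h at 37 °C · Measured by – epi absorbance of p-nitrophenol freed from T5PNP by hydrolysis · Read-out – % inhibition relative to enzyme-containing and enzyme-free wells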
Rin1-Abl PPI inh – blocks binding of human Rin1 to Abl; TR-FRET Rin1/Abl binding, biochemical; inhibition, % at 7.35 µM; actives 0.4% (n = 360,000); in the data active = inhibition above about 5%, passing the limit was not always enough
UHRF1 MBD2 ctr – blocks human UHRF1 binding to methylated DNA | actives 0.75% (n = 370,000) | UHRF1 binding to methylated oligo, TR-FRET | AID 687016 | inhibition, % at 4.4 µM | Q96T88;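 also: UHRF1 SRA domain binding a hemimethylated CpG hairpin DNA probe; 0% = median of test compound wells and 100% = reference inhibitor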
Target sequence (Q96T88 whole entry, looked up, the tested form may be a part): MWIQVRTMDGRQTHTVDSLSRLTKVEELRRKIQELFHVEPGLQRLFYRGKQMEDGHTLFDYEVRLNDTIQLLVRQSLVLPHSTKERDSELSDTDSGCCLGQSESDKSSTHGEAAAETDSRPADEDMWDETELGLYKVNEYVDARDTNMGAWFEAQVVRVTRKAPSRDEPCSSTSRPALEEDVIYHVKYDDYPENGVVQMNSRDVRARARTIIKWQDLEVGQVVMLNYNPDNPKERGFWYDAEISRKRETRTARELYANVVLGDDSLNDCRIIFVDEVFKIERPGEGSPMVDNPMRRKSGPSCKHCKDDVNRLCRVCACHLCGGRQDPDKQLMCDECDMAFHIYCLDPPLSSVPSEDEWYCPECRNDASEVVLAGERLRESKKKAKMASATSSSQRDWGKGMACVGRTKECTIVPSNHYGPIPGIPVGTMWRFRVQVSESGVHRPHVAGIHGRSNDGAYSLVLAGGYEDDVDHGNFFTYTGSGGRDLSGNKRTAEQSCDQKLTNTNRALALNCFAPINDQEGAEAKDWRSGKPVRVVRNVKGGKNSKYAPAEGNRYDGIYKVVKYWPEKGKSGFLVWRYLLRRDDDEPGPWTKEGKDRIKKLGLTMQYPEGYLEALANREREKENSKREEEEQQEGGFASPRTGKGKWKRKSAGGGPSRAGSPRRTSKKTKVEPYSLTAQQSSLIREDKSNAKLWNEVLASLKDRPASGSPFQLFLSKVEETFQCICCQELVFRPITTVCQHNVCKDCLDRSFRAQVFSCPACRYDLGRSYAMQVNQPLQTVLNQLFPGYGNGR
UHRF1 DNA bind – inhibits human UHRF1 binding to methylated oligonucleotide, MBD2 counter-screen. actives 25% (n = 1,000). inhibition, % at 4.4 µM. shares compounds with MBD2 DNA inh. TR-FRET;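 also: UHRF1 SRA domain binding a labeled hemimethylated CpG hairpin DNA; 0% = vehicle only and 100% = reference inhibitor with vehicle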
MBD2 confirm – MBD2-DBD methyl-DNA binding inhibition, TR-FRET confirmation; AID 720531; actives 26% (n = 1,000); TR-FRET MBD2-DBD binding to methylated oligonucleotide; inhibition, % at 4.4 µM; shares compounds with MBD2 DNA inh; in the data active = inhibition above about 14%
* marks the source's active call; other numbers are inactive results; nt = not tested or not shown; ! = not active in a repeat. Rule as the data show it, unless noted: active = inhibition above about 21%; inactive = the rest.

SMILES | MBD2 DNA inh | LEDGF integ inh | TDP2 absorb | Rin1-Abl PPI inh | UHRF1 MBD2 ctr | UHRF1 DNA bind | MBD2 confirm
O=C(c1ccc(=O)[nH]c1)N1CCN(S(=O)(=O)c2ccc3ccccc3c2)CC1 | 0 | -5 | -10 | 0 | 4 | nt | nt
O=C(Nc1nc(Cc2ccccc2)c(Cc2ccccc2)n1Cc1ccccc1)c1ccccc1 | 1 | 5 | 10 | nt | -3 | nt | nt
Cn1c(SCc2c(Cl)cccc2Cl)nnc1-c1ccc2nonc2c1 | 2 | -4 | 1 | -2 | 2 | nt | nt
COc1ccc(-c2nc3ccc(Br)cn3c2Cc2ccccc2C(F)(F)F)cc1OC | -1 | 6 | -7 | -9 | 2 | nt | nt
COc1ccc(NC(=O)[C@@]2(CC(=O)O)CC(/C=C/c3ccccc3)=NO2)cc1 | 2 | -1 | -3 | -1 | 6 | nt | nt
NC(=O)c1ccc(NC(=O)COC(=O)/C=C/c2ccc(Br)o2)cc1 | 27* | 22* | -1 | 0 | 53* | 34* | 22*
COc1ccc(CN2CCN(Cc3ccc(C)cc3)CC2)c(OC)c1 | 32* | -1 | 12 | 3 | 1 | 4 | 3
C=C(C)C(=O)Nc1cccc(C2=NOC3(C2)C[C@@H](C(N)=O)N(C(=O)/C=C/CC)C3)c1 (some centres not stated) | 39* | 9 | -3 | 1 | 67* | 69* | 43*
CN=C(Nc1cc(C)nn1CCC#N)c1ccccc1 | 0 | 0 | 8 | 5 | 0 | nt | nt
O=C1c2ccccc2C(=O)c2c(NCCCN(CCO)CCO)cccc21 | 56* | -3 | -15 | -28 | 36* | 57* | 59*
CC(=O)OC[C@]1(OC(C)=O)C[C@@]23CC[C@H]4[C@@](C)(CCC[C@@]4(C)C(=O)O)[C@@H]2CC[C@@H]1C3 | -1 | 0 | -4 | -1 | -3 | nt | nt
COc1ccc(N(C)S(=O)(=O)c2cccc(C(=O)Nc3nc(C)c(C(C)=O)s3)c2)cc1 | 15* | 1 | -6 | 3 | 17 | 6 | 4
O=C(O)c1cccc2c3c([nH]c12)CCCC3 | 18* | -3 | -1 | 2 | 0 | 5 | 2
Cc1ccc(C)c2nc(Cl)c(C#N)cc12 | 14* | -5 | 1 | 4 | 2 | 3 | 4
Cc1ccc(-c2csc3nc4cc(C(=O)NC5CCC(O)CC5)ccc4c(=O)n23)cc1 (configuration not stated) | 14* | 1 | 13 | 3 | 20 | 13 | 8
O=C(/C=C/c1ccco1)NCc1ccc(F)cc1 | 7 | 4 | -9 | 4 | 3 | nt | nt
CCCc1nnc(NC(=O)CCC(=O)N2CCN(c3ccccn3)CC2)s1 | 14* | 0 | -8 | -7 | 19 | 8 | 4
CN1C2=N[C@@H](c3ccccc3)CC(=O)N2/C(=C\c2ccccc2)[C@H]1c1ccccc1 | 22* | 12 | -13 | nt | 31* | 9 | 8
COc1cc(OC)cc(C(C)c2ccc(-c3ccccc3)cc2)c1 (configuration not stated) | 2 | -2 | 1 | nt | -1 | nt | nt
COc1ccc(CNC(=O)c2cccc3c2C(=O)N(CC2CCCO2)C3)cc1 (configuration not stated) | 32* | 8 | -11 | 0 | 3 | 6 | 3
O=C(Nc1nc(Cc2ccccc2)c(-c2ccccc2)n1Cc1ccccc1)c1ccccc1 | -1 | 10 | 4 | nt | 1 | nt | nt
COc1cc(C(O)c2nc(-c3ccccc3)cs2)ccc1F (configuration not stated) | 14* | 3 | 9 | 2 | -2 | 1 | 4
C[C@H]1CN([C@@H](C)CO)C(=O)Cc2cc(NC(=O)C3CC3)ccc2O[C@H]1CN(C)Cc1ccc(Oc2ccccc2)cc1 | 17* | -1 | -8 | 3 | 2 | 4 | 0
C=CCOc1ccc(CNCC2CCCO2)cc1 (configuration not stated) | 22* | 13 | 9 | 0 | 39* | 7 | 1
Cc1cccc2c(N=NC(=O)c3ccc(NS(=O)(=O)c4cccs4)cc3)c(O)[nH]c12 | 21* | -2 | -1 | -1 | 0 | 4 | 3
CC1(C(=O)NC(=S)N(CCC#N)c2ccccc2)CC1(Cl)Cl (configuration not stated) | 3 | 1 | 4 | -3 | -2 | nt | nt
COc1cc(C(=S)N2CCOCC2)ccc1OC(=O)c1ccc(Br)cc1 | 2 | -2 | -7 | -1 | -1 | nt | nt

Assay outcomes from PubChem BioAssay.
